Test results reported in ChEMBL document CHEMBL4270660, “Design, synthesis, and systematic evaluation of 4-arylpiperazine- and 4-benzylpiperidine napthyl ethers as inhibitors of monoamine neurotransmitters reuptake” (Bioorg Med Chem, 2018).
Activity calls are given as the source filed them. The rule behind the calls is not given here.

Experiments:
[1] = target: T1, Sodium-dependent serotonin transporter (Homo sapiens, UniProt P31645); conditions: HEK293, at 1 µM
Target sequence in this assay (P31645 whole entry, looked up): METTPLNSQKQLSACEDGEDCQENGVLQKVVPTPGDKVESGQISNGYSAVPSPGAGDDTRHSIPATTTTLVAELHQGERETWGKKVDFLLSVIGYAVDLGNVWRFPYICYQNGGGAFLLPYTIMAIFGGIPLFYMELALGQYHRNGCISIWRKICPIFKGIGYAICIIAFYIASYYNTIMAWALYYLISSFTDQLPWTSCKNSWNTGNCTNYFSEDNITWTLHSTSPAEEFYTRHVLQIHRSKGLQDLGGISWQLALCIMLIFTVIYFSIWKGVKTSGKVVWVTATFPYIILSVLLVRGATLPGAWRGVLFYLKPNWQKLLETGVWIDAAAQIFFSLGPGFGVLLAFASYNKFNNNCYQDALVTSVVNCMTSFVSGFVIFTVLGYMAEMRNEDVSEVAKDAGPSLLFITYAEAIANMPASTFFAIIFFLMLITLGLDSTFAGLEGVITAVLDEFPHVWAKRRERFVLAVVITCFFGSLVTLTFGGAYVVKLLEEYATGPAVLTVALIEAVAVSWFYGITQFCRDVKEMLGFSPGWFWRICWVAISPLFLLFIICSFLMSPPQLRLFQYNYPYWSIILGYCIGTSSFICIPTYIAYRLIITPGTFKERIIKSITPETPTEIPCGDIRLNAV

[2] = target: T2, Sodium-dependent noradrenaline transporter (Homo sapiens, UniProt P23975); test: Inhibition of [3H]norepinephrine uptake at human NET expressed in HEK293 cells at 10 uM after 15 to 20 mins by microbeta scintillation counting method; assay type: cell-based
Procedure, shortened: (§1)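 HEK-293 cells transfected with the human transporter (DAT or NET) were given the radiolabeled substrate, [³H]-DA for DAT or [³H]-NE for NET, at 20 nM in the assay. Uptake was measured by liquid scintillation counting. Reference inhibitors were venlafaxine HCl, bupropion and GBR12909. Single-concentration lines are percent reuptake inhibition at the stated concentration.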

[3] = target: T2, Sodium-dependent noradrenaline transporter; test: Inhibition of [3H]norepinephrine uptake at human NET expressed in HEK293 cells after 15 to 20 mins by microbeta scintillation counting method; assay type: cell-based
Procedure, shortened: as §1, with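 “counting.” for “counting. Reference inhibitors were venlafaxine HCl, bupropion and GBR12909.”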

[4] = target: T1, Sodium-dependent serotonin transporter; test: Inhibition of [3H]serotonin uptake at human SERT expressed in HEK293 cells after 15 to 20 mins by microbeta scintillation counting method; assay type: cell-based
Target sequence in this assay (P31645 whole entry): as the sequence (P31645 whole entry, looked up) above

[5] = target: T1, Sodium-dependent serotonin transporter; test: Inhibition of [3H]serotonin uptake at SERT (unknown origin)
Procedure, shortened: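 Human serotonin transporter (hSERT) expressed by transfection in HEK-293 cells. [³H]-5-HT at 20 nM, with uptake radioactivity counted by liquid scintillation. Percent reuptake inhibition measured at 1 µM and 10 µM, plus IC50 determination.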
Target sequence in this assay (P31645 whole entry): as the sequence (P31645 whole entry, looked up) above

[6] = target: T3, Sodium-dependent dopamine transporter (Homo sapiens, UniProt Q01959); test: Inhibition of [3H]dopamine uptake at DAT (unknown origin)
Procedure, shortened: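 HEK-293 cells transfected with human dopamine transporter (hDAT). Uptake of [³H]-DA at 20 nM, measured by liquid scintillation counting. Test compounds screened as % reuptake inhibition at 1 µM and 10 µM, and IC50 values determined.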

[7] = target: T3, Sodium-dependent dopamine transporter; test: Inhibition of [3H]dopamine uptake at human DAT expressed in HEK293 cells at 1 uM after 15 to 20 mins by microbeta scintillation counting method; assay type: cell-based
Procedure, shortened: as §1

[8] = target: T3, Sodium-dependent dopamine transporter; test: Inhibition of [3H]dopamine uptake at human DAT expressed in HEK293 cells after 15 to 20 mins by microbeta scintillation counting method; assay type: cell-based
Procedure, shortened: as §1

[9] = target: T2, Sodium-dependent noradrenaline transporter; test: Inhibition of [3H]norepinephrine uptake at NET (unknown origin)
Procedure, shortened: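 HEK-293 cells transfected with human norepinephrine transporter (hNET). [³H]-NE at 20 nM as substrate, with uptake read by liquid scintillation counting. Reuptake inhibition recorded at 1 µM and 10 µM test compound, and IC50 derived.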

[10] = target: T2, Sodium-dependent noradrenaline transporter; conditions: HEK293, 1 uM

T3 sequence (Q01959 whole entry): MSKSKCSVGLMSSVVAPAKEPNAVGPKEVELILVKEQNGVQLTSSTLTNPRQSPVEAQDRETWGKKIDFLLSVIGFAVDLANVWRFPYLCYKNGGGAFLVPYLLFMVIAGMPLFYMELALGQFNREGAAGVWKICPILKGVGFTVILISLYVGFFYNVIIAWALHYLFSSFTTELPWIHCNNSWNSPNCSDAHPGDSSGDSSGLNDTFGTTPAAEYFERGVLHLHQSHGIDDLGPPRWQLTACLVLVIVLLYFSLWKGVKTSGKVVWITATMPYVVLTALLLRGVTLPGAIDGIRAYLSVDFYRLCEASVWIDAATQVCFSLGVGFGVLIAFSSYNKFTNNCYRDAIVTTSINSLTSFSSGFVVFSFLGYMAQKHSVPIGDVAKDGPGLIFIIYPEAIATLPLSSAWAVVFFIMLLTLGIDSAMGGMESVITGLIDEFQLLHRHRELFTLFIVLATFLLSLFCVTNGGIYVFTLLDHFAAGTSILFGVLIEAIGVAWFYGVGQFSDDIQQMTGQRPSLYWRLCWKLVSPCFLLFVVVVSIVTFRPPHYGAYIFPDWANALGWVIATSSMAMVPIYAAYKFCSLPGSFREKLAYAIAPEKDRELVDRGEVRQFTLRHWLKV
T2 sequence (P23975 whole entry): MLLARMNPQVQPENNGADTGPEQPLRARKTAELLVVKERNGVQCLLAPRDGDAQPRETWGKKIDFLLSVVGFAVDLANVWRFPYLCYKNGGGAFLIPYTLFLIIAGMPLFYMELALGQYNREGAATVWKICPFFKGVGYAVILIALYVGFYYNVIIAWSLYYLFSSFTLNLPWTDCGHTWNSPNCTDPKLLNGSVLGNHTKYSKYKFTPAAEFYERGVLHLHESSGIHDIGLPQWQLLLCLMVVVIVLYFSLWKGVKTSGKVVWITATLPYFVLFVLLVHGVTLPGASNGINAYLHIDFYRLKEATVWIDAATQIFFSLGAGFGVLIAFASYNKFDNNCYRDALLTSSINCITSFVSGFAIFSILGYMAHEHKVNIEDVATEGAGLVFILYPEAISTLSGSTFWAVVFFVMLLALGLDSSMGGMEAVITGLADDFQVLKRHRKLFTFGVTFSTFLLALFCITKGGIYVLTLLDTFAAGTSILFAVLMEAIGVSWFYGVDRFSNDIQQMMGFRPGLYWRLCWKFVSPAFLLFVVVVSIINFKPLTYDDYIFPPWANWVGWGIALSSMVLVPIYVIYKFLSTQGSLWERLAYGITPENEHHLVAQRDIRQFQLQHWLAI

| SMILES | inhibition [1] | inhibition [2] | IC50 [4] | inhibition [7] | other results |
| --- | --- | --- | --- | --- | --- |
| Cc1cccc(C)c1N1CCN(CCCOc2ccc3ccccc3c2)CC1 | 35.1% | 86.5% | – | – | – |
| Clc1ccc(N2CCN(CCCCOc3ccc4ccccc4c3)CC2)c(Cl)c1 | 51% | 67.7% | 4.32 µM | – | IC50 [3]: 9.74 µM |
| c1ccc(N2CCN(CCCOc3ccc4ccccc4c3)CC2)cc1 | 27% | 79.6% | – | – | – |
| O=C(NCCCN1CCC(Cc2ccccc2)CC1)c1ccc2ccccc2c1 | – | – | – | – | IC50 [5]: 0.1 µM; IC50 [6]: > 10 µM |
| Clc1ccc(N2CCN(CCOc3ccc4ccccc4c3)CC2)cc1 | 20.1% | 28% | – | 2% | – |
| Fc1ccc(C(OCCN2CCN(c3ccccn3)CC2)c2ccc(F)cc2)cc1 | – | – | 0.57 µM | – | – |
| c1cnc(N2CCN(CCCCOc3ccc4ccccc4c3)CC2)nc1 | 32% | 31% | – | – | – |
| c1ccc(N2CCN(CCOc3ccc4ccccc4c3)CC2)nc1 | 54% | 66% | 1.08 µM | inactive | IC50 [3]: 23.8 µM |
| Brc1ccc(N2CCN(CCCCOc3ccc4ccccc4c3)CC2)cc1 | 66.3% | 66.3% | 10.7 µM | – | IC50 [3]: 25.9 µM |
| Clc1cccc(N2CCN(CCCCOc3ccc4ccccc4c3)CC2)c1 | 27.5% | 63.7% | – | – | – |
| Clc1cccc(N2CCN(CCCOc3ccc4ccccc4c3)CC2)c1Cl | 37.5% | 45% | – | – | – |
| Clc1cccc(N2CCN(CCOc3ccc4ccccc4c3)CC2)c1Cl | 26.7% | 20% | – | inactive | – |
| Clc1cccc(N2CCN(CCOc3ccc4ccccc4c3)CC2)c1 | 85.3% | 83.1% | 1.86 µM | inactive | IC50 [3]: 5.83 µM |
| Fc1ccc(N2CCN(CCOc3ccc4ccccc4c3)CC2)cc1 | 60.5% | 80.8% | 2.8 µM | 35.6% | IC50 [3]: 5.13 µM |
| c1ccc(CC2CCN(CCCCOc3ccc4ccccc4c3)CC2)cc1 | 31.9% | 80.7% | – | – | – |
| O=C(NCCCN1CCN(c2cccc(Cl)c2Cl)CC1)c1ccc2ccccc2c1 | – | – | – | – | IC50 [8]: > 10 µM |
| Fc1cccc(F)c1N1CCN(CCCn2nnnc2C(c2ccccc2)c2ccccc2)CC1 | – | – | > 10 µM | – | – |
| c1ccc(CC2CCN(CCOc3ccc4ccccc4c3)CC2)cc1 | 12.1% | – | – | inactive | – |
| COc1ccccc1N1CCN(CCCOc2ccc3ccccc3c2)CC1 | 56.4% | 85.3% | 1.04 µM | – | IC50 [3]: 1.2 µM |
| Fc1ccc(N2CCN(CCCCOc3ccc4ccccc4c3)CC2)cc1 | 71% | 74.3% | 3.15 µM | – | IC50 [3]: 3.71 µM |
| FC(F)(F)c1ccc(N2CCN(CCOc3ccc4ccccc4c3)CC2)cc1 | 8.2% | 23.1% | – | 31.3% | – |
| c1cnc(N2CCN(CCOc3ccc4ccccc4c3)CC2)nc1 | 57% | – | – | inactive | – |

| SMILES | inhibition [1] | inhibition [2] | IC50 [4] | inhibition [7] | other results |
| --- | --- | --- | --- | --- | --- |
| Cc1cccc(C)c1N1CCN(CCCCOc2ccc3ccccc3c2)CC1 | 38.3% | 74.4% | – | – | – |
| Cc1cccc(C)c1N1CCN(CCOc2ccc3ccccc3c2)CC1 | 24.6% | 74.9% | – | 19% | – |
| FC(F)(F)c1ccc(N2CCN(CCCCOc3ccc4ccccc4c3)CC2)cc1 | 59.2% | 68.3% | 0.68 µM | – | IC50 [3]: 20.5 µM |
| c1cnc(N2CCN(CCCOc3ccc4ccccc4c3)CC2)nc1 | 23.8% | 47.3% | – | – | – |
| COc1ccccc1N1CCN(CCOc2ccc3ccccc3c2)CC1 | 48.7% | 21% | – | 19% | – |
| Clc1cccc(N2CCN(CCCCOc3ccc4ccccc4c3)CC2)c1Cl | 36.8% | 60.7% | – | – | – |
| Fc1ccc(N2CCN(CCCOc3ccc4ccccc4c3)CC2)cc1 | 45.4% | 23.3% | – | – | – |
| c1ccc(CC2CCN(CCCOc3ccc4ccccc4c3)CC2)cc1 | 51% | 92.2% | 0.99 µM | – | IC50 [3]: 2.54 µM |
| Clc1ccc(N2CCN(CCCCOc3ccc4ccccc4c3)CC2)cc1 | 49% | 69.3% | – | – | – |
| c1ccc(N2CCN(CCCCOc3ccc4ccccc4c3)CC2)cc1 | 41.2% | 86.4% | – | – | – |
| c1ccc(C2CCN(CCCn3nnnc3C(c3ccccc3)c3ccccc3)CC2)cc1 | – | – | – | – | IC50 [9]: 0.51 µM; IC50 [5]: > 10 µM; IC50 [6]: 0.09 µM |
| c1ccc(N2CCN(CCCCOc3ccc4ccccc4c3)CC2)nc1 | 45.3% | 59% | – | – | – |
| COc1ccccc1N1CCN(CCCCOc2ccc3ccccc3c2)CC1 | 51.3% | 68% | 5.16 µM | – | IC50 [3]: 29.7 µM |
| c1ccc(N2CCN(CCCOc3ccc4ccccc4c3)CC2)nc1 | 46.2% | 68.7% | – | – | – |
| c1ccc(N2CCN(CCOc3ccc4ccccc4c3)CC2)cc1 | 7.2% | 28% | – | 9% | – |
| CC(NC(C)(C)C)C(=O)c1cccc(Cl)c1 (stereo unspecified) | – | 61.5% | – | 78.3% | – |
| Clc1ccc(N2CCN(CCCOc3ccc4ccccc4c3)CC2)cc1 | 28.4% | 25.7% | – | – | – |
| Clc1ccc(N2CCN(CCOc3ccc4ccccc4c3)CC2)c(Cl)c1 | 61.4% | 47.3% | – | 48.5% | – |
| COc1ccc(C(CN(C)C)C2(O)CCCCC2)cc1 (stereo unspecified) | – | – | – | – | inhibition [10]: 52.6% |
| Brc1ccc(N2CCN(CCCOc3ccc4ccccc4c3)CC2)cc1 | 54.9% | 80% | 0.83 µM | – | IC50 [3]: 2.85 µM |
| Brc1ccc(N2CCN(CCOc3ccc4ccccc4c3)CC2)cc1 | 9% | 52.8% | – | 19% | – |
